Columns and labels:
[1] = molecular target: T1, Adenosine receptor A2b (Homo sapiens) (UniProt P29275); assay: Antagonist activity at Adenosine receptor subtype 2B in human RBC assessed as change in erythrocyte morphology at 10 uM incubated for 3 hrs with occasional gentle stirring for every 30 min measured for every 12 hrs by microscopic analysis relative to control; type: functional, cell-based; design: scale not given: the % may be the effect or the level left
T1 sequence (whole entry): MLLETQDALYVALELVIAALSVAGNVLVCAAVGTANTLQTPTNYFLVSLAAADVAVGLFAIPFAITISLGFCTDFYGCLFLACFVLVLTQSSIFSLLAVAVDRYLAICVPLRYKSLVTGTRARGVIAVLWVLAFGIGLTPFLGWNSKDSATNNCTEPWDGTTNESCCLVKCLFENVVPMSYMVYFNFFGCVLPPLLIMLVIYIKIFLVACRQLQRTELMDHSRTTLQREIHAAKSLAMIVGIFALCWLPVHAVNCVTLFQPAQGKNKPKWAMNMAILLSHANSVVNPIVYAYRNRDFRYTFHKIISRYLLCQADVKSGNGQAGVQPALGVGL
Procedure, shortened: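 RBCs come from sickle cell anemia patients, washed in 0.9% saline and diluted 1:10. Cells are exposed to compound at a single 10 µM final concentration for 3 h at 37 °C, stirred gently every 30 min, then given 2% sodium metabisulfite. Morphology is read by microscopy (40X) every 12 h, counting >500 erythrocytes from five random fields. Triplicate assays; MRS1754 (10 µM) is the reference antagonist.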

[2] = molecular target: T1, Adenosine receptor A2b (Homo sapiens); assay: Antagonist activity at Adenosine receptor subtype 2B in human RBC assessed as inhibition of NECA-induced-sickling effect by measuring change in erythrocyte morphology preincubated for 3 hrs with occasional gentle stirring for every 30 min followed by incubated for 2 to 12 hrs under normoxic/hypoxic condition measured for every 12 hrs by microscopic analysis; type: functional, cell-based
Procedure, shortened: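 Patient SCA erythrocytes are treated as in the EC50 sickling assay. Compounds are tested at three concentrations (0.03-1) against six NECA concentrations (0.001-1000). Sickling is scored by microscopy. NECA EC50 is determined with and without compound, and the dose ratio is derived from these. pKb is obtained by Schild analysis as log[DR−1] − log[B]. Mean ± SD of five experiments.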

Adenosine receptor = Adenosine receptor (Homo sapiens, UniProt P30542+P29275+P0DMS8+P29274); assay: Antagonist activity at Adenosine receptor in human RBC assessed as change in erythrocyte morphology incubated for 3 hrs with occasional gentle stirring for every 30 min measured for every 12 hrs by microscopic analysis; type: cell-based
Procedure, shortened: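 Erythrocytes from sickle cell anemia patients are separated by centrifugation (5 min, 16,000 g, 4 °C), washed three times in 0.9% saline and diluted 1:10 in saline. Cells are held with compound at 37 °C for 3 h, then challenged with 2% sodium metabisulfite. Sickled cells (>500 cells, five fields, 40X) are counted. Seven concentrations (0.001-100) are tested. EC50 comes from biphasic nonlinear regression with Hill slopes fixed at 1.0. Mean ± SD of five experiments, each in triplicate.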

J774 = assay: Cytotoxicity against mouse J774 cells assessed as cell viability up to 100 uM after 72 hrs by AlamarBlue assay; type: cell-based; settings: j774, 72 h
Procedure, shortened: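 J774 murine macrophage-like cells are seeded at 2 × 10^5 cells/well in DMEM with 10% FBS and gentamycin and incubated 2 h at 37 °C, 5% CO2. Compounds are added at five concentrations (6.25-100) for 72 h, in 5% DMSO/saline vehicle. Alamar Blue is then added for 12 h more, with absorbance read at 570 and 600 nm. Gentian violet serves as positive control. Triplicates, three experiments.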

| Compound | Activity [1] | inhibition [2] | pKb [2] | pEC50 (Adenosine receptor) | Activity (J774) |
| --- | --- | --- | --- | --- | --- |
| CC(C)c1noc(OCC(=O)NCc2ccc3c(c2)OCO3)n1 | > 70% | Dose-dependent effect | 7.99 | 4.21 |  |
| Cc1cc(NC(=O)CNc2ccc3c(c2)OC(F)(F)O3)on1 | > 70% | Dose-dependent effect | 7.38 | 5.06 |  |
| O=C(CN1CCOC(Cn2cncn2)C1)Nc1cccnc1 (stereo not drawn) | > 70% | Dose-dependent effect | 8.31 | 5.29 | Non-Toxic |
| CC(OC(=O)c1nccnc1N)C(=O)NCc1ccc2c(c1)OCO2 (stereo not drawn) | > 70% | Dose-dependent effect | 9.54 |  |  |
| CCCc1cc(O)nc(SC(C)C(=O)Nc2cc(C)no2)n1 (stereo not drawn) | > 70% | Dose-dependent effect | 9.45 |  | Non-Toxic |
| CCCn1c(=O)c2[nH]c(-c3ccc(OCC(=O)Nc4ccc(C#N)cc4)cc3)nc2n(CCC)c1=O | 54% | Dose-dependent effect | 8.68 |  |  |

— ChEMBL document CHEMBL4138111, “Nanomolar anti-sickling compounds identified by ligand-based pharmacophore approach” (Eur J Med Chem, 2017)
